Measurements as given in ChEMBL document CHEMBL3616442, “Unconventional Knoevenagel-type indoles: Synthesis and cell-based studies for the identification of pro-apoptotic agents” (Eur J Med Chem, 2015).
pEC50: −log10 of the molar value.

How the values were obtained:
[1] = system: OVCAR-3; test: Growth inhibition of human OVCAR3 cells after 48 hrs by sulforhodamine B assay; type: functional; conditions: OVCAR-3, 48 h
How it was run: (§1)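 NCI 60-cell-line screen. Compounds tested at five 10-fold dilutions from 10^-4 to 10^-8 M. Cells exposed for the last 48 h of a 72 h incubation, growth estimated by sulforhodamine B protein assay. GI50 is the concentration giving 50% growth inhibition. Values beyond the tested range are expressed as greater or lesser than the extreme concentration.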

[2] = system: SK-MEL-2; test: Growth inhibition of human SK-MEL-2 cells after 48 hrs by sulforhodamine B assay; type: functional; conditions: SK-MEL-2, 48 h
[3] = Growth inhibition of human SF295 cells after 48 hrs by sulforhodamine B assay; type: functional; conditions: SF-295, 48 h
[4] = system: M14; test: Growth inhibition of human M14 cells after 48 hrs by sulforhodamine B assay; type: functional; conditions: M14, 48 h; how it was run: as §1
[5] = Growth inhibition of human SF539 cells after 48 hrs by sulforhodamine B assay; type: functional; conditions: SF-539, 48 h
[6] = system: NCI-H23; test: Growth inhibition of human NCI-H23 cells after 48 hrs by sulforhodamine B assay; type: functional; conditions: NCI-H23, 48 h; how it was run: as §1
[7] = system: PC-3; test: Growth inhibition of human PC3 cells after 48 hrs by sulforhodamine B assay; type: functional; conditions: PC-3, 48 h
[8] = system: SK-MEL-28; test: Growth inhibition of human SK-MEL-28 cells after 48 hrs by sulforhodamine B assay; type: functional; conditions: SK-MEL-28, 48 h
[9] = Growth inhibition of human BT549 cells after 48 hrs by sulforhodamine B assay; type: functional; conditions: BT-549, 48 h; how it was run: as §1
[10] = system: Malme-3M; test: Growth inhibition of human MALME-3M cells after 48 hrs by sulforhodamine B assay; type: functional; how it was run: as §1
[11] = system: MT4; test: Antiproliferative activity against human MT4 cells after 96 hrs by MTT assay; type: functional, cell-based; conditions: MT4, 96 h
How it was run: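 Exponentially growing MT-4 cells (CD4+ human T-cells carrying integrated HTLV-1 genome), seeded at 1×10^5 cells/mL in RPMI-1640 with 10% FCS and antibiotics. Serial dilutions of compound (DMSO stock 100 mM, diluted in medium), 37 °C, 5% CO₂, 96 h. Viability read by MTT. 50% inhibition versus untreated controls by linear regression. Mean ± SD of three independent determinations.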

[12] = Growth inhibition of human HCC2998 cells after 48 hrs by sulforhodamine B assay; type: functional; conditions: HCC 2998, 48 h; how it was run: as §1
[13] = system: HOP-62; test: Growth inhibition of human HOP62 cells after 48 hrs by sulforhodamine B assay; type: functional; conditions: HOP-62, 48 h; how it was run: as §1
[14] = system: HT-29; test: Growth inhibition of human HT-29 cells after 48 hrs by sulforhodamine B assay; type: functional; conditions: HT-29, 48 h; how it was run: as §1
[15] = system: MDA-MB-231; test: Growth inhibition of human MDA-MB-231 cells after 48 hrs by sulforhodamine B assay; type: functional; conditions: MDA-MB-231, 48 h; how it was run: as §1
[16] = system: SN12C; test: Growth inhibition of human SN12C cells after 48 hrs by sulforhodamine B assay; type: functional
[17] = system: DU-145; test: Growth inhibition of human DU145 cells after 48 hrs by sulforhodamine B assay; type: functional; conditions: DU-145, 48 h; how it was run: as §1
[18] = Growth inhibition of human EKVX cells after 48 hrs by sulforhodamine B assay; type: functional; how it was run: as §1
[19] = system: KM12; test: Growth inhibition of human KM12 cells after 48 hrs by sulforhodamine B assay; type: functional; conditions: KM12, 48 h; how it was run: as §1
[20] = Growth inhibition of human NCI-ADR-RES cells after 48 hrs by sulforhodamine B assay; type: functional; how it was run: as §1
[21] = system: UO-31; test: Growth inhibition of human UO31 cells after 48 hrs by sulforhodamine B assay; type: functional; conditions: UO-31, 48 h
[22] = system: SK-OV-3; test: Growth inhibition of human SKOV3 cells after 48 hrs by sulforhodamine B assay; type: functional; conditions: SK-OV-3, 48 h
[23] = Growth inhibition of human Hs 578T cells after 48 hrs by sulforhodamine B assay; type: functional; how it was run: as §1
[24] = system: HCT-15; test: Growth inhibition of human HCT15 cells after 48 hrs by sulforhodamine B assay; type: functional; conditions: HCT-15, 48 h; how it was run: as §1
[25] = system: T47D; test: Growth inhibition of human T47D cells after 48 hrs by sulforhodamine B assay; type: functional
[26] = system: MCF7; test: Growth inhibition of human MCF7 cells after 48 hrs by sulforhodamine B assay; type: functional; conditions: MCF7, 48 h; how it was run: as §1
[27] = system: SF-268; test: Growth inhibition of human SF268 cells after 48 hrs by sulforhodamine B assay; type: functional; conditions: SF-268, 48 h
[28] = system: SNB-19; test: Growth inhibition of human SNB19 cells after 48 hrs by sulforhodamine B assay; type: functional; conditions: SNB-19, 48 h
[29] = system: CCRF-CEM; test: Growth inhibition of human CCRF-CEM cells after 48 hrs by sulforhodamine B assay; type: functional; how it was run: as §1
[30] = system: ACHN; test: Growth inhibition of human ACHN cells after 48 hrs by sulforhodamine B assay; type: functional; how it was run: as §1
[31] = system: SNB-75; test: Growth inhibition of human SNB75 cells after 48 hrs by sulforhodamine B assay; type: functional; conditions: SNB-75, 48 h
[32] = system: OVCAR-8; test: Growth inhibition of human OVCAR8 cells after 48 hrs by sulforhodamine B assay; type: functional; conditions: OVCAR-8, 48 h
[33] = system: A498; test: Growth inhibition of human A498 cells after 48 hrs by sulforhodamine B assay; type: functional; conditions: A498, 48 h; how it was run: as §1
[34] = system: U-251; test: Growth inhibition of human U251 cells after 48 hrs by sulforhodamine B assay; type: functional; conditions: U-251, 48 h
[35] = system: TK-10; test: Growth inhibition of human TK10 cells after 48 hrs by sulforhodamine B assay; type: functional; conditions: TK-10, 48 h
[36] = system: OVCAR-4; test: Growth inhibition of human OVCAR4 cells after 48 hrs by sulforhodamine B assay; type: functional; conditions: OVCAR-4, 48 h; how it was run: as §1
[37] = system: MDA-MB-468; test: Growth inhibition of human MDA-MB-468 cells after 48 hrs by sulforhodamine B assay; type: functional; conditions: MDA-MB-468, 48 h; how it was run: as §1
[38] = system: NCI-H226; test: Growth inhibition of human NCI-H226 cells after 48 hrs by sulforhodamine B assay; type: functional; conditions: NCI-H226, 48 h; how it was run: as §1
[39] = system: IGROV-1; test: Growth inhibition of human IGROV1 cells after 48 hrs by sulforhodamine B assay; type: functional; conditions: IGROV-1, 48 h; how it was run: as §1
[40] = system: NCI-H522; test: Growth inhibition of human NCI-H522 cells after 48 hrs by sulforhodamine B assay; type: functional; conditions: NCI-H522, 48 h; how it was run: as §1
[41] = system: HCT-116; test: Growth inhibition of human HCT116 cells after 48 hrs by sulforhodamine B assay; type: functional; conditions: HCT-116, 48 h; how it was run: as §1
[42] = Growth inhibition of human LOXIMVI cells after 48 hrs by sulforhodamine B assay; type: functional; conditions: LOX IMVI; how it was run: as §1
[43] = system: CAKI-1; test: Growth inhibition of human CAKI-1 cells after 48 hrs by sulforhodamine B assay; type: functional; conditions: CAKI-1, 48 h; how it was run: as §1
[44] = system: A549; test: Growth inhibition of human A549 cells after 48 hrs by sulforhodamine B assay; type: functional; conditions: A549, 48 h; how it was run: as §1
[45] = system: SW-620; test: Growth inhibition of human SW620 cells after 48 hrs by sulforhodamine B assay; type: functional; conditions: SW-620, 48 h
[46] = Growth inhibition of human RXF393 cells after 48 hrs by sulforhodamine B assay; type: functional; conditions: RXF 393, 48 h
[47] = Growth inhibition of human COLO205 cells after 48 hrs by sulforhodamine B assay; type: functional; conditions: COLO 205, 48 h; how it was run: as §1
[48] = Growth inhibition of human RPMI8226 cells after 48 hrs by sulforhodamine B assay; type: functional; conditions: RPMI-8226, 48 h
[49] = system: NCI-H460; test: Growth inhibition of human NCI-H460 cells after 48 hrs by sulforhodamine B assay; type: functional; conditions: NCI-H460, 48 h; how it was run: as §1
[50] = system: MDA-MB-435; test: Growth inhibition of human MDA-MB-435 cells after 48 hrs by sulforhodamine B assay; type: functional; conditions: MDA-MB-435, 48 h; how it was run: as §1
[51] = system: 786-0; test: Growth inhibition of human 786-0 cells after 48 hrs by sulforhodamine B assay; type: functional; conditions: 786-0, 48 h; how it was run: as §1
[52] = Growth inhibition of human HOP92 cells after 48 hrs by sulforhodamine B assay; type: functional; conditions: HOP-92, 48 h; how it was run: as §1
[53] = system: UACC-257; test: Growth inhibition of human UACC257 cells after 48 hrs by sulforhodamine B assay; type: functional; conditions: UACC-257, 48 h
[54] = system: NCI-H322M; test: Growth inhibition of human NCI-H322M cells after 48 hrs by sulforhodamine B assay; type: functional; how it was run: as §1
[55] = system: UACC-62; test: Growth inhibition of human UACC62 cells after 48 hrs by sulforhodamine B assay; type: functional; conditions: UACC-62, 48 h

- GI50 [1]: 2.4 µM
- GI50 [2]: 35.2 µM
- GI50 [6]: 16 µM
- GI50 [7]: 3.5 µM
- GI50 [8]: 12 µM
- GI50 [14]: 3.4 µM
- GI50 [15]: 13.2 µM
- GI50 [17]: 5.2 µM
- GI50 [22]: 15.2 µM
- GI50 [24]: 3.5 µM
- GI50 [25]: 5.3 µM
- GI50 [26]: 4 µM
- GI50 [29]: 7.3 µM
- GI50 [30]: 7.2 µM
- GI50 [32]: 2.2 µM
- GI50 [34]: 4.7 µM
- GI50 [36]: 65.3 µM
- GI50 [37]: 5.6 µM
- GI50 [38]: 6.8 µM
- GI50 [40]: 4 µM
- GI50 [41]: 5.3 µM
- GI50 [44]: 7.6 µM
- GI50 [45]: 3 µM
- GI50 [49]: 4.5 µM
- GI50 [50]: 0.37 µM
- GI50 [51]: 16.5 µM
- GI50 [54]: 3.8 µM
SMILES: N#C/C(=C\c1c(-c2ccccc2)[nH]c2ccccc12)C(=O)c1ccccc1
- GI50 [3]: 3 µM
- GI50 [4]: 4.8 µM
- GI50 [5]: 6 µM
- GI50 [9]: 3 µM
- GI50 [10]: 12.3 µM
- pEC50 [11]: 6.30
- GI50 [12]: 14.5 µM
- GI50 [13]: 16.3 µM
- GI50 [16]: 5.7 µM
- GI50 [18]: 10 µM
- GI50 [19]: 2 µM
- GI50 [20]: 3.1 µM
- GI50 [21]: 30.5 µM
- GI50 [23]: 6.3 µM
- GI50 [27]: 5.7 µM
- GI50 [28]: 16.8 µM
- GI50 [31]: 3.2 µM
- GI50 [33]: 15.3 µM
- GI50 [35]: 11.1 µM
- GI50 [39]: 2.5 µM
- GI50 [42]: 7.4 µM
- GI50 [43]: 2.5 µM
- GI50 [46]: 9.6 µM
- GI50 [47]: 5 µM
- GI50 [48]: 2.4 µM
- GI50 [52]: 4.5 µM
- GI50 [53]: 10.9 µM
- GI50 [55]: 3.6 µM
